This note sets out measurements from ChEMBL document CHEMBL1914320, “C4-alkylthiols with activity against Moraxella catarrhalis and Mycobacterium tuberculosis” (Bioorg Med Chem, 2011).

The MBC is the lowest tested concentration that kills the bacteria rather than only halting them. A low value points to more potent killing.

Assay [1] has as its system Moraxella catarrhalis. In words: Antibacterial activity against beta-lactamase producing Moraxella catarrhalis isolate 5 at 10 ug/disc after overnight incubation by disc diffusion assay. Type of assay: functional. To be noted: for zone of inhibition at 10 µg/disc: read-out: IZ. In a few lines: (§1)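 Isolates were held at −80 °C. Five colonies were suspended in Mueller-Hinton broth to a 0.5 McFarland density and swabbed onto MH agar. Discs carried 10 μg compound, applied in methanol and dried at room temperature. Plates were incubated overnight at 37 °C, and the zone of inhibition was measured in mm from the disc edge. Controls were methanol-only and penicillin discs. Run blinded, in triplicate.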

Assay [2] concerns Staphylococcus aureus. As to the kind of experiment: Antibacterial activity against non-beta-lactamase producing Staphylococcus aureus ATCC 25923 at 10 ug/disc after overnight incubation by disc diffusion assay. Type of assay: functional, organism-based. In a few lines:
as §1
(In general: In agar diffusion tests the substance spreads into inoculated agar from a disc or well.)

The test system of assay [3] is Moraxella catarrhalis. As to the kind of experiment: Antibacterial activity against beta-lactamase producing Moraxella catarrhalis isolate 4 at 10 ug/disc after overnight incubation by disc diffusion assay in presence of 1 mol equiv of glutathione. Format: functional. Particulars: for zone of inhibition at 10 µg/disc: read-out: IZ.
In assay [4] the test system is Moraxella catarrhalis. As to the kind of experiment: Antibacterial activity against beta-lactamase producing Moraxella catarrhalis isolate 3 at 10 ug/disc after overnight incubation by disc diffusion assay. Type of assay: functional. Particulars: for zone of inhibition at 10 µg/disc: read-out: IZ. Put shortly: as §1
Assay [5] deals with Moraxella catarrhalis. In words: Antibacterial activity against beta-lactamase producing Moraxella catarrhalis isolate 1 at 10 ug/disc after overnight incubation by disc diffusion assay. Format: functional. To be noted: for zone of inhibition at 10 µg/disc: read-out: IZ. Put shortly:
as §1

Assay [6] deals with Enterococcus faecalis. As to the kind of experiment: Antibacterial activity against non-beta-lactamase producing Enterococcus faecalis ATCC 29212 after 48 hrs by microdilution broth method. Format: functional, organism-based. In a few lines:
(§2)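 Broth microdilution followed CLSI guidelines. Compound was dissolved in 95% ethanol, diluted at least 10-fold into Mueller-Hinton broth, then serially two-fold diluted from 500 to 15.6 μg/mL. Actively growing culture was added at 5 × 10^5 cells/mL. Plates ran 48 h at 37 °C, scored for visible growth at 24 and 48 h. MIC was the lowest concentration without growth. For MBC, 10 μL from each clear well was plated on MH agar. Controls were ethanol and penicillin. Triplicate.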

The test system of assay [7] is Moraxella catarrhalis. In words: Antibacterial activity against beta-lactamase producing Moraxella catarrhalis isolate 5 at 10 ug/disc after overnight incubation by disc diffusion assay in presence of 1 mol equiv of glutathione. Format: functional. Particulars: for zone of inhibition at 10 µg/disc: read-out: IZ.
Assay [8] deals with Pseudomonas aeruginosa. As to the kind of experiment: Antibacterial activity against non-beta-lactamase producing Pseudomonas aeruginosa ATCC 27853 after 48 hrs by microdilution broth method. Type of assay: functional, organism-based. Put shortly: as §2
A general note: Dilution methods test growth across graded concentrations, often in twofold steps.

Assay [9] concerns Moraxella catarrhalis. As to the kind of experiment: Antibacterial activity against beta-lactamase producing Moraxella catarrhalis isolate 2 at 10 ug/disc after overnight incubation by disc diffusion assay in presence of 1 mol equiv of glutathione. Particulars: for zone of inhibition at 10 µg/disc: read-out: IZ. Type of assay: functional.
Assay [10] deals with Pseudomonas aeruginosa. In words: Antibacterial activity against non-beta-lactamase producing Pseudomonas aeruginosa ATCC 27853 at 10 ug/disc after overnight incubation by disc diffusion assay. Format: functional, organism-based. In a few lines: as §1
Assay [11] has as its system Moraxella catarrhalis. As to the kind of experiment: Antibacterial activity against beta-lactamase producing Moraxella catarrhalis isolate 6 at 10 ug/disc after overnight incubation by disc diffusion assay in presence of 1 mol equiv of glutathione. Type of assay: functional. To be noted: for zone of inhibition at 10 µg/disc: read-out: IZ.
Assay [12] has as its system Moraxella catarrhalis. As to the kind of experiment: Antibacterial activity against beta-lactamase producing Moraxella catarrhalis isolate 2 at 10 ug/disc after overnight incubation by disc diffusion assay. Type of assay: functional. To be noted: for zone of inhibition at 10 µg/disc: read-out: IZ. In a few lines:
as §1

For assay [13], the system named is Moraxella catarrhalis. As to the kind of experiment: Antibacterial activity against beta-lactamase producing Moraxella catarrhalis isolate 6 at 10 ug/disc after overnight incubation by disc diffusion assay. Particulars: for zone of inhibition at 10 µg/disc: read-out: IZ. Format: functional. Put shortly: as §1
For assay [14], the system named is Moraxella catarrhalis. In words: Antibacterial activity against beta-lactamase producing Moraxella catarrhalis isolate 1 at 10 ug/disc after overnight incubation by disc diffusion assay in presence of 1 mol equiv of glutathione. Format: functional.
The test system of assay [15] is Escherichia coli. As to the kind of experiment: Antibacterial activity against non-beta-lactamase producing Escherichia coli ATCC 25922 after 48 hrs by microdilution broth method. Type of assay: functional, organism-based. Put shortly: as §2
For assay [16], the system named is Escherichia coli. In words: Antibacterial activity against non-beta-lactamase producing Escherichia coli ATCC 25922 at 10 ug/disc after overnight incubation by disc diffusion assay. Type of assay: functional, organism-based. In a few lines:
as §1

Assay [17] relates to Moraxella catarrhalis. In words: Antibacterial activity against beta-lactamase producing Moraxella catarrhalis isolate 3 at 10 ug/disc after overnight incubation by disc diffusion assay in presence of 1 mol equiv of glutathione. Type of assay: functional. To be noted: for zone of inhibition at 10 µg/disc: read-out: IZ.
In assay [18] the test system is Enterococcus faecalis. As to the kind of experiment: Antibacterial activity against non-beta-lactamase producing Enterococcus faecalis ATCC 29212 at 10 ug/disc after overnight incubation by disc diffusion assay. Type of assay: functional, organism-based. In a few lines:
as §1

In assay [19] the test system is Moraxella catarrhalis. As to the kind of experiment: Antibacterial activity against beta-lactamase producing Moraxella catarrhalis isolate 4 at 10 ug/disc after overnight incubation by disc diffusion assay. Type of assay: functional. Particulars: for zone of inhibition at 10 µg/disc: read-out: IZ. In a few lines:
as §1

The test system of assay [20] is Staphylococcus aureus. As to the kind of experiment: Antibacterial activity against non-beta-lactamase producing Staphylococcus aureus ATCC 25923 after 48 hrs by microdilution broth method. Format: functional, organism-based. Put shortly: as §2
The test system of assay [21] is Moraxella catarrhalis. In words: Antibacterial activity against beta-lactamase producing Moraxella catarrhalis isolate 6 at 500 ug/ml after overnight incubation by disc diffusion assay. Type of assay: functional, organism-based.
In assay [22] the test system is Moraxella catarrhalis. As to the kind of experiment: Antibacterial activity against beta-lactamase producing Moraxella catarrhalis isolate 4 at 500 ug/ml after overnight incubation by disc diffusion assay. Format: functional, organism-based.
Assay [23] deals with Moraxella catarrhalis. As to the kind of experiment: Antibacterial activity against beta-lactamase producing Moraxella catarrhalis isolate 5 at 500 ug/ml after overnight incubation by disc diffusion assay. Type of assay: functional, organism-based.
Assay [24] concerns Moraxella catarrhalis. In words: Antibacterial activity against beta-lactamase producing Moraxella catarrhalis isolate 3 at 500 ug/ml after overnight incubation by disc diffusion assay. Type of assay: functional, organism-based.
The subject of assay [25] is Mycobacterium tuberculosis. In words: Antimycobacterial activity against wild type Mycobacterium tuberculosis H37Rv at 200 ug/ml by Alamar blue assay. Format: functional, organism-based.
Assay [26] concerns Moraxella catarrhalis. In words: Antibacterial activity against beta-lactamase producing Moraxella catarrhalis isolate 2 at 500 ug/ml after overnight incubation by disc diffusion assay. Format: functional, organism-based.
Assay [27] relates to Mycobacterium tuberculosis. In words: Antimycobacterial activity against wild type Mycobacterium tuberculosis H37Rv by Alamar blue assay. Type of assay: functional.
Assay [28] has as its system Moraxella catarrhalis. As to the kind of experiment: Antibacterial activity against beta-lactamase producing Moraxella catarrhalis isolate 2 after 48 hrs incubation by microdilution broth method. Format: functional. Particulars: isolate 2, 48 h. In a few lines:
as §2

Assay [29] relates to Moraxella catarrhalis. As to the kind of experiment: Antibacterial activity against beta-lactamase producing Moraxella catarrhalis isolate 4 after 48 hrs incubation by microdilution broth method. Type of assay: functional. To be noted: isolate 4, 48 h. Put shortly: as §2
In assay [30] the test system is Moraxella catarrhalis. In words: Antibacterial activity against beta-lactamase producing Moraxella catarrhalis isolate 1 after 48 hrs incubation by microdilution broth method. Type of assay: functional. Particulars: isolate 1, 48 h. Put shortly: as §2
Assay [31] relates to Moraxella catarrhalis. As to the kind of experiment: Antibacterial activity against beta-lactamase producing Moraxella catarrhalis isolate 5 after 48 hrs incubation by microdilution broth method. Format: functional. Particulars: isolate 5, 48 h. In a few lines: as §2
Assay [32] deals with Moraxella catarrhalis. As to the kind of experiment: Antibacterial activity against beta-lactamase producing Moraxella catarrhalis isolate 3 after 48 hrs incubation by microdilution broth method. Format: functional. Particulars: isolate 3, 48 h. In a few lines:
as §2

Assay [33] has as its system Moraxella catarrhalis. As to the kind of experiment: Antibacterial activity against beta-lactamase producing Moraxella catarrhalis isolate 6 after 48 hrs incubation by microdilution broth method. Type of assay: functional. Particulars: isolate 6, 48 h. In a few lines: as §2

Calls of active or inactive are those of the source. The calls are words filed in the database; no cut-off is given here.

Consider `CC(=O)SC1CC(=O)N1` (racemic), for which the zone of inhibition at 10 µg/disc is 28 mm in assay [1]; 22 mm in [3]; 24 mm in assay [4]; 19 mm in assay [5]; 24 mm in assay [7]; 19 mm in assay [9]. For the same compound, the zone of inhibition at 10 µg/disc in assay [11] amounted to 19 mm; in assay [12] it was 20 mm; in assay [13], 20 mm; in [14] (read-out: IZ), 16 mm; in [17], 19 mm; in assay [19], 26 mm. Also, the result in assay [2], in assay [6], in assay [8], in assay [10], in [15] and in [16] was inactive. Further, the outcome in assay [18] and in assay [20] was inactive.

Consider `CCOC(=O)CN1C(=O)C(OC)C1C(CC)(CC)SSC(C=O)(CC)CC` (racemic), for which the zone of inhibition at 10 µg/disc in assay [1] amounted to 3 mm; in assay [5], 20 mm. Also, the result in assay [2], in assay [6], in [8], in assay [10], in assay [15] and in assay [16] was inactive. Moreover, the outcome in assay [18] and in assay [20] was inactive. Moreover, the “inhibition zone (IZ)” value in assay [4], in assay [12] and in assay [19] was “inactive” in each case. Also, the “antibacterial activity (active/not active)” value in assay [21], in assay [22], in assay [23], in assay [24] and in [26] was “Active” in each case. Also, in assay [25], the “antimycobacterial activity (active/not active)” value was “Active”.

Turning to `CCC(CC)(CO)SC1CC(=O)N1` (configuration not stated), the outcome in assay [2], in [6], in assay [8], in [10], in [15] and in assay [16] was inactive. Also, the outcome in [18] and in [20] was inactive. In addition, the “inhibition zone (IZ)” value in [3], in [7], in assay [9], in assay [14] and in [17] was “inactive” in each case.

For `Nc1ccc(SC2CC(=O)N2S(=O)(=O)O)cc1` (racemic), the “inhibition zone (IZ)” value in [1], in [4], in [5], in assay [7], in assay [9] and in assay [11] was “inactive” throughout. For the same compound, the “inhibition zone (IZ)” value in assay [12], in [13], in assay [14] and in assay [17] was “inactive” in each case. The outcome in [2], in [6], in [8], in assay [10], in [15] and in [16] was inactive. Moreover, the result in [18] and in assay [20] was inactive. Also, the zone of inhibition at 10 µg/disc in [3] and in assay [19] was 8 mm in each case. Moreover, the “antibacterial activity (active/not active)” value in assay [21], in assay [22], in assay [23], in [24] and in assay [26] was “Active” in each case. Also, the “antimycobacterial activity (active/not active)” value in assay [25] was “Active”.

With `CC(=O)SC1CC(=O)N1S(=O)(=O)O` (racemic), the zone of inhibition at 10 µg/disc in assay [1] was found to be 17 mm; in [3], 14 mm; in [4], 17 mm; in assay [7], 18 mm; in assay [9], 11 mm; in assay [11], 12 mm. The zone of inhibition at 10 µg/disc in [12] is 12 mm; in [13], 11 mm; in assay [17] it was 12 mm; in assay [19], 12 mm. The result in [2], in assay [6], in [8], in assay [10], in assay [15] and in assay [16] was inactive. The outcome in assay [18] and in [20] was inactive. For the same compound, the “inhibition zone (IZ)” value in assay [5] and in [14] was “inactive” each time.

As for `O=C1CC(Sc2ccc(O)cc2)N1` (racemic), the MBC was > 200 µg/mL in assay [27]; < 15.6 µg/mL in [28]; < 15.6 µg/mL in assay [29]; > 500 µg/mL in assay [30]; < 15.6 µg/mL in [31]; < 15.6 µg/mL in assay [32]. Further, the MBC in [33] was < 15.6 µg/mL. Besides, the result in assay [2], in assay [6], in [8], in [10], in assay [15] and in [16] was inactive. Besides, the result in assay [18] and in [20] was inactive.

Turning to `O=C1CC(Sc2ccccc2)N1` (racemic), the “inhibition zone (IZ)” value in [1], in [4], in [5], in assay [12] and in [19] was “inactive” in each case. For the same compound, the outcome in assay [2], in assay [6], in [8], in [10], in assay [15] and in assay [16] was inactive. In addition, the outcome in assay [18] and in assay [20] was inactive. Moreover, the “antibacterial activity (active/not active)” value in assay [21], in [22], in [23], in assay [24] and in assay [26] was “inactive” throughout. Further, in assay [25], the “antimycobacterial activity (active/not active)” value was “inactive”.
